Experimental data as given in ChEMBL document CHEMBL4513216, “Probing the Open Global Health Chemical Diversity Library for Multistage-Active Starting Points for Next-Generation Antimalarials” (ACS Infect Dis, 2020).

Test: Toxicity liver stage against HepG2, at 10uM
Type: cell-based
Design: test concentration 10 uM, cell line HepG2-A16-CD81EGFP
Details: human, HepG2-A16-CD81EGFP cells; read-out: INHIBITION
In short: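 Uninfected HepG2-A16-CD81EGFP cells, 3 × 10^3 per well, 1536-well, plated on prespotted compound at 10 μM final, parasite-free screening media added to match infected plates; puromycin 10 μM positive, DMSO 0.5% negative; run in parallel with 48 h PbLuc assay at 37 °C, 5% CO2; viability by CellTiter-Glo luminescence, normalized to controls.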

Row | SMILES | cytotoxicity at 10 µM
1 | CCn1cnnc1CNC(=O)N1CCN(c2cccs2)CC1 | -2.07%
2 | COCCn1cc(C(=O)NCCS(N)(=O)=O)c2ccccc21 | 7.01%
3 | Cc1noc(C)c1CCC(=O)N1CCCN(Cc2cscn2)CC1 | -4.51%
4 | CN(C)C(CNCc1nc(-c2ccsc2)no1)c1ccco1 (stereo unspecified) | 10.2%
5 | O=C(Cc1ccccc1)N1CC[C@@H]2CNS(=O)(=O)[C@@H]2CC1 | -9.88%
6 | COc1ccccc1C(C)NC(=O)NCCC(=O)NC1CCCCC1 (stereo unspecified) | 0.0119%
7 | Cc1cc(-n2cccn2)ccc1CN1CCC(O)(CN2CCCCC2)C1 (stereo unspecified) | 6.2%
8 | COc1ncccc1C(=O)N1CCn2c(COCC3CC3)cnc2C1C (stereo unspecified) | -1.03%
9 | N#Cc1cccc(C(=O)NS(=O)(=O)c2ccc(C#N)c(Cl)c2)c1 | -3.54%
10 | Cc1nn(C(C)C)c(C)c1S(=O)(=O)Nc1ccc(C(=O)O)c(Cl)c1 | -9.5%
11 | Cc1nc(CNCC2CN(C)CCO2)cs1 (stereo unspecified) | -9.16%
12 | CC(Cn1cccn1)NC(=O)NCCN1CCc2ccccc2C1 (stereo unspecified) | -4.45%
13 | COCCN(C)C1COC2(CCN(Cc3cccc(F)c3)CC2)C1 (stereo unspecified) | -79.3%
14 | CCc1nnc2n1CCN(C(=O)CN(C)C1CC1)C2 | -1.28%
15 | O=C(NCCNc1cnccn1)N1CCCC1 | 3.92%
16 | Cc1ccc(C(=O)NC2CCN(C(=O)Nc3ccncc3)CC2)o1 | 1.48%
17 | NC(=O)C1CCN(C(=O)NCCNc2ccccn2)CC1 | -12.8%
18 | Cc1cc2c(=O)n(CC(=O)N3CCn4cccc4C3C(C)C)cnc2s1 (stereo unspecified) | 3.77%
19 | Cn1nc(C(=O)NC2(c3ccc(Cl)cc3)CCCC2)ccc1=O | -4.47%
20 | COCc1nnc(NC(=O)CN2C(=O)c3ccccc3NC2C(C)C)s1 (stereo unspecified) | -4.19%
21 | Cc1cc(C)nc(NC2CC(=O)N(C(C)(C)C)C2)n1 (stereo unspecified) | -5.81%
22 | COCCOc1ccc(NC(=O)N(CCCO)CC(C)(C)C)cn1 | -7.85%
23 | Cc1nc(C)n(C2CCCN(C(=O)c3cscn3)C2)n1 (stereo unspecified) | -8.78%

Row | SMILES | cytotoxicity at 10 µM
24 | NC(=O)CN1CCC2(CC1)CC(=O)c1ccc3ccccc3c1O2 | 1.76%
25 | CNc1cccc(C2CCCN(C(=O)c3coc(C)n3)C2)n1 (stereo unspecified) | -11.7%
26 | Cn1cc(NS(=O)(=O)c2ccc(C(F)(F)F)cc2)ccc1=O | 6.08%
27 | Cc1[nH]c2c(C)cccc2c1CC(=O)N(C)CCN(C)C | 1.14%
28 | CC1c2ncc(CN3CCN(C)CC3)n2CCN1CC1CC1 (stereo unspecified) | -20.3%
29 | CC(C)CN1CCCC1c1cc[nH]n1 (stereo unspecified) | 9.95%
30 | O=C1CC(c2cccnc2)c2c(sc3c2CCCC3)N1 (stereo unspecified) | 8.75%
31 | CCn1nc(C)c(CN(CCCN(C)C)Cc2ccccn2)c1C | 1.62%
32 | Cc1noc(C)c1CN1C(=O)[C@@H]2CC[C@H]1CN(Cc1nccs1)C2 | -0.626%
33 | COCc1csc(NC(=O)N2CCC(Cc3cnn(C)c3)C2)n1 (stereo unspecified) | 3.13%
34 | CCSc1ccc(NC(=O)NC2CCc3[nH]ncc3C2)cn1 (stereo unspecified) | -3.27%
35 | CCc1nccc(CN2CCCC(CNC(=O)c3occc3C)C2)n1 (stereo unspecified) | 2.28%
36 | CN(C)c1ccc(NC(=O)NCc2ccc(Cl)s2)cn1 | 6.43%
37 | Cc1ccc(-c2ncc(C(=O)NCCS(N)(=O)=O)s2)c(C)c1 | -10.7%
38 | CCn1cc(N)c(-c2nnc3n2CCCC3)n1 | -8.72%
39 | CC(C)(C)c1coc([C@@H]2COCCN2Cc2csnn2)n1 | 3.33%
40 | CS(=O)(=O)CCn1ccc(NC(=O)Cc2cccc(Cl)c2)n1 | -3.36%
41 | CC(C)Cc1ncc2c(n1)CN(c1nccc(N(C)C)n1)C2 | -6.1%
42 | CCC(O)CN1CCN(C(=O)c2cccc3c2OCC(=O)N3)CC1 (stereo unspecified) | -7.55%
43 | CC(C)c1noc(CCCC(=O)NC2CCS(=O)(=O)C2)n1 (stereo unspecified) | 4.67%
44 | Cc1cnc(C(=O)N2CC[C@H]3C[C@@H](c4nc(C)cs4)O[C@@H]3C2)cn1 | 9.32%
45 | O=C(NCC1CC1)c1nnc2ccc(Cl)cc2n1 | 0.318%
46 | COCCN1CCC2(CC1)COc1ccccc1S(=O)(=O)N(C)C2 | -1.28%
